Hits are enriched below; roughly 1.9% of the tested compounds scored in any of these assays.
SENP1 FRET inh: inhibitors of human SENP1 SUMO protease catalytic domain. Q9P0U3. recombinant SENP1 catalytic domain, CyPet-SUMO1-YPet FRET cleavage. inhibition, % at 10 µM. 0.21% of 360,000 active. AID 624204;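 active = inhibition at least 30% at 10 µM, raw YFP signal under a set limit, fluorescence ratio 0.5 to 1.5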;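 note: 0% = enzyme with DMSO and 100% = no enzyme wells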
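System: Recombinant human SENP1 catalytic domain, His6-tagged | Incubation: Enzyme reaction for 50 min at room temperature, dark | Medium: Tris pH 8 with BME, BSA, NP40 and catalase | Also added: 25 nM SUMO1 FRET substrate | Compound: 10 µM single point, 0.5% DMSO | Measured by: FRET fluorescence in CFP and YFP emission channels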
ADAM10 inh: inhibitors of human ADAM10. 0.62% of 370,000 active. recombinant ADAM10, EDANS/DABCYL FRET peptide cleavage, 3 h. inhibition, % at 7 µM. AID 720582;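 active = inhibition above a per-campaign cutoff equal to the mean of compounds falling between control-based bounds plus 3 SD, cut at about 20% in these data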;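 note: 0% = DMSO wells while the 100% control is not disclosed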
ADAM17 inh: inhibits human ADAM17; inhibition, % at 6.95 µM; AID 720648; P78536; recombinant ADAM17, EDANS/DABCYL FRET peptide cleavage; 0.83% of 370,000 active;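 active = inhibition above the mean of compounds lying between control limits plus 3 SD, set per campaign, cut at about 8.5% in these data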;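 note: 0% = DMSO-only wells as the low control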
FAS-TE inh: FAS thioesterase (human) inhibition; P49327; recombinant FAS-TE, OMFH fluorogenic substrate, fluorescence endpoint; inhibition, % at 15 µM; 0.67% of 360,000 active;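 active = compounds whose normalised, plate-corrected inhibition of enzyme fluorescence in the single-dose primary screen is 50% or more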;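 note: 0% = DMSO with enzyme and 100% = substrate without enzyme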
FAS-TE conf: FAS thioesterase (human) inhibition, confirmation. shares compounds with FAS-TE inh. recombinant FAS-TE, OMFH fluorogenic substrate, fluorescence. inhibition, % at 15 µM. 45% of 2,300 active. AID 624325;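 active = compounds inhibiting the enzyme by at least 50% at 15 µM in any one of the replicates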;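 note: 0% = enzyme with DMSO only and 100% = wells lacking enzyme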
* marks the source's active call; other numbers are inactive results.

`CCCCNC(=O)CCC(=O)Nc1ccc2nc(N3CCC(C)CC3)cc(C)c2c1` gave SENP1 FRET inh -27, ADAM10 inh inactive, ADAM17 inh -218, FAS-TE inh 60* and FAS-TE conf 45.
`Cc1cc(SCC(=O)N/N=C/c2ccc(O)c(O)c2)nc2ccccc12` gave SENP1 FRET inh 2, ADAM10 inh 8, ADAM17 inh 3 and FAS-TE inh 0.
`COc1ccc2c(CC(=O)Nc3ccc(OC)c(S(=O)(=O)N4CCOCC4)c3)coc2c1` gave SENP1 FRET inh -5, ADAM10 inh 2, ADAM17 inh 3 and FAS-TE inh -3.
COc1ccc(-n2c(SCC(=O)NCCCSC)nnc2-c2ccncc2)cc1 was read as ADAM10 inh 4 and ADAM17 inh -1.
For N/C(=N\OC(=O)CCC1CCCCC1)c1cccc([N+](=O)[O-])c1 the results were SENP1 FRET inh 2, FAS-TE inh 67* and FAS-TE conf 66*.
CCc1cccc(C)c1NC(=O)COC(=O)CNS(=O)(=O)/C=C/c1ccccc1 was read as SENP1 FRET inh -2, ADAM10 inh 4, ADAM17 inh 3 and FAS-TE inh -5.
O=C(COC(=O)c1cccc([N+](=O)[O-])c1)NCc1cccs1 was read as SENP1 FRET inh 2, ADAM10 inh -5, ADAM17 inh 0, FAS-TE inh 52* and FAS-TE conf 63*.
For Cc1ccnc(SCc2cc(=O)c(OC(=O)c3ccc(C)c([N+](=O)[O-])c3)co2)n1 the results were ADAM10 inh -7 and ADAM17 inh -2.
For COc1ccc2cc(C3CC(c4ccco4)=NN3S(=O)(=O)c3ccccc3)c(Cl)nc2c1 (configuration not stated) the results were SENP1 FRET inh -14, ADAM10 inh -329, ADAM17 inh -129, FAS-TE inh 71* and FAS-TE conf 27.
`O=C(/C=C/c1cccs1)N1CCC2(CC1)Oc1ccc(Cl)cc1C(=O)C21CC(c2ccccc2)=NO1` (configuration not stated) gave SENP1 FRET inh -1, ADAM10 inh -4, ADAM17 inh 3, FAS-TE inh 73* and FAS-TE conf 10.
O=C(Nc1ccc(Cl)cc1)N1CCN(Cc2nc3ccccc3c(=O)[nH]2)CC1 was read as ADAM10 inh 1 and ADAM17 inh 3.
`CCOC(=O)[C@]12CCCC=C1N(Cc1ccc(OC)cc1)C(=O)[C@@H]2CC(=O)N1CCN(C(=O)c2ccco2)CC1` gave ADAM10 inh -9 and ADAM17 inh 0.
Screening O=C(/C=C/c1cccc([N+](=O)[O-])c1)NCCSCc1ccc(Cl)cc1 returned SENP1 FRET inh 0, ADAM10 inh 15, ADAM17 inh 4, FAS-TE inh 54* and FAS-TE conf 51*.
Screening CCOC(=O)N1CCN(C(=O)C[C@H]2C[C@@]3(C(=O)OC)C(=C[C@H](C(C)(C)C)O[C@@H]3C)N(Cc3ccco3)C2=O)CC1 returned ADAM10 inh 8 and ADAM17 inh 0.
`O=C(C1=NN(c2ccccc2)C2C(=O)N(c3ccccc3Cl)C(=O)C12)c1ccccc1` (configuration not stated) gave SENP1 FRET inh -26, ADAM10 inh -1, ADAM17 inh -2, FAS-TE inh 52* and FAS-TE conf -17.
COc1ccc(-n2c(SCC(=O)c3ccc4ccccc4c3)nnc2-c2ccccc2)cc1 was read as ADAM10 inh 4 and ADAM17 inh 2.
O=C(CCn1c(=O)c2ccccc2n(Cc2cccc([N+](=O)[O-])c2)c1=O)N1CCc2ccccc2C1 was read as SENP1 FRET inh 0, ADAM10 inh 3, ADAM17 inh -2, FAS-TE inh 87* and FAS-TE conf 47*.
Screening Cc1cc(C)n(C(=O)/C(C#N)=N/Nc2cc(Cl)cc(Cl)c2)n1 returned SENP1 FRET inh 3, FAS-TE inh 53* and FAS-TE conf 25.
Screening COc1ccc(Cn2c(NC(=O)c3ccccc3)nc(Cc3ccccc3)c2Cc2ccccc2)cc1 returned ADAM10 inh -2 and ADAM17 inh 7.

Screens as filed in PubChem.
